Data taken from ChEMBL document CHEMBL1157338, “5-alkylresorcinols from Merulius incarnatus” (J Nat Prod, 2006).
In brackets after ≈: the same amount, converted by molar mass. One block for each molecule: values may come before it. Activity calls are given as the source filed them. No cut-off for these calls is given here.

Columns and labels:
Staphylococcus aureus = assay: Antimicrobial activity against methicillin-resistant Staphylococcus aureus ATCC 43300 by antimicrobial susceptibility test; assay type: functional, organism-based
Cryptococcus neoformans = assay: Antimicrobial activity against Cryptococcus neoformans ATCC 90113 by broth dilution method; assay type: functional, organism-based
Candida albicans = assay: Antimicrobial activity against Candida albicans ATCC 90028 by broth dilution method; assay type: functional, organism-based
Nakaseomyces glabratus = assay: Antimicrobial activity against Candida glabrata ATCC 90030 by broth dilution method; assay type: functional, organism-based
Pichia kudriavzevii = assay: Antimicrobial activity against Candida krusei ATCC 6258 by broth dilution method; assay type: functional, organism-based
Aspergillus fumigatus = assay: Antimicrobial activity against Aspergillus fumigatus ATCC 90906 by broth dilution method; assay type: functional, organism-based
[1] = system: Mycobacterium intracellulare; assay: Antimicrobial activity against Mycobacterium intracellular ATCC 23068 by alamar blue method; assay type: functional, organism-based
Summary of the method: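 Modified Alamar Blue procedure, highest concentration 20 µg/mL. IC50 taken from dose-response curves, with amphotericin B as positive control.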

Leishmania major = assay: Antileishmanial activity against Leishmania major MRHO/IR/75/ER promastigotes after 72 hrs by alamar blue assay; assay type: functional, organism-based
Summary of the method: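 Alamar Blue read-out against promastigotes, with pentamidine and amphotericin B as reference standards.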

Vero = assay: Cytotoxicity against african green monkey Vero cells at 25 ug/ml; assay type: cell-based; details: chlorocebus sabaeus

SMILES: C=CCCC/C=C\C=C\CCCCCCCCc1cc(O)cc(O)c1
- IC50 (Staphylococcus aureus): 15 µg/mL (≈ 43.8 µM)

SMILES: CCCCC/C=C\C/C=C\CCCCCCCc1cc(O)cc(O)c1
- IC50 (Staphylococcus aureus): 6.5 µg/mL (≈ 18.9 µM)

- IC50 (Cryptococcus neoformans): 0.75 µg/mL (≈ 0.812 µM)
SMILES: C[C@@H]1[C@H](O)[C@@H](C)/C=C/C=C/C=C/C=C/C=C/C=C/C=C/[C@H](O[C@@H]2O[C@H](C)[C@@H](O)[C@H](N)[C@@H]2O)C[C@@H]2O[C@](O)(C[C@@H](O)C[C@@H](O)[C@H](O)CC[C@@H](O)C[C@@H](O)CC(=O)O[C@H]1C)C[C@H](O)[C@H]2C(=O)O [AMPHOTERICIN B]

SMILES: CCCCCCCCCCCCCCCCCc1cc(O)cc(O)c1
- Activity (Candida albicans): inactive
- Activity (Nakaseomyces glabratus): inactive
- Activity (Pichia kudriavzevii): inactive
- Activity (Aspergillus fumigatus): inactive

SMILES: O=C(O)c1cn(C2CC2)c2cc(N3CCNCC3)c(F)cc2c1=O [CIPROFLOXACIN]
- IC50 [1]: 0.4 µg/mL (≈ 1.21 µM)

SMILES: C=CCCC/C=C\C/C=C\CCCCCCCc1cc(O)cc(O)c1
- IC50 (Staphylococcus aureus): 2.5 µg/mL (≈ 7.3 µM)
- IC50 (Leishmania major): 3.6 µg/mL (≈ 10.5 µM)
- IC90 (Leishmania major): 7 µg/mL (≈ 20.4 µM)
- Activity (Vero): Non-toxic

SMILES: N=C(N)c1ccc(OCCCCCOc2ccc(C(=N)N)cc2)cc1 [PENTAMIDINE]
- IC50 (Leishmania major): 0.6 µg/mL (≈ 1.76 µM)
- IC90 (Leishmania major): 1.9 µg/mL (≈ 5.58 µM)

SMILES: CCCCCCCCCCCCCCCc1cc(O)cc(O)c1
- Activity (Candida albicans): inactive
- Activity (Nakaseomyces glabratus): inactive
- Activity (Pichia kudriavzevii): inactive
- Activity (Aspergillus fumigatus): inactive

SMILES: CCCCCCCC/C=C\CCCCCCCc1cc(O)cc(O)c1
- IC50 (Staphylococcus aureus): 8 µg/mL (≈ 23.1 µM)
- IC50 [1]: 10 µg/mL (≈ 28.9 µM)
